{
  "source": "paper PMC6544531",
  "about": "(Nature chemistry, 2019)",
  "key": {"[1]": {"tested_on": "farnesylated substrates (YnF labeling) in EA.hy926 cells", "type": "cell-based, human", "details": "for mean in-cell IC50 response (YnF labeling of farnesylated substrates): 10 µM YnF, 1 h inhibitor pre-incubation + 8 h", "procedure,_shortened": "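EA.hy926 endothelial cells labeled with alkyne prenyl probe alongside increasing concentrations of prenyl transferase inhibitor. Lysates were spiked with a heavy SILAC standard, a lysate dual-labeled with 13C615N4-Arg/13C615N2-Lys (R10K8) plus the same probe. Probe-labeled proteins were quantified against this standard by spike-in SILAC chemical proteomics, giving dose-response curves per farnesylated substrate.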"}, "FTase": {"biological_target": "FTase (Rattus norvegicus, UniProt Q02293+Q04631)", "sequence (Q02293 whole entry, one chain of several)": "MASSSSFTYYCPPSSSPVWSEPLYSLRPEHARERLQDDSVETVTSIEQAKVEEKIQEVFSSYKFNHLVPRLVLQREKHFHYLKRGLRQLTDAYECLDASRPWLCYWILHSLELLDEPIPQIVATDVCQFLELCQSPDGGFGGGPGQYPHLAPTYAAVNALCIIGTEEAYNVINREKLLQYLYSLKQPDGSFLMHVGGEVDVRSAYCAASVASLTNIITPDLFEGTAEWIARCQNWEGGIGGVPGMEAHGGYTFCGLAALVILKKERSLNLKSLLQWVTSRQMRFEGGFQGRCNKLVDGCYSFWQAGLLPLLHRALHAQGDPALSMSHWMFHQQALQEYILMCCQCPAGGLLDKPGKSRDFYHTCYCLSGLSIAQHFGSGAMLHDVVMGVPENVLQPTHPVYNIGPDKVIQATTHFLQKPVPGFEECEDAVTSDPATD", "details": "read-out: IC50 (weak FTI); cited from earlier work"}, "EA.hy926 cells": {"tested_on": "EA.hy926 cells", "test": "Cell toxicity observed during cell treatment", "type": "cell-based, human", "details": "data not shown"}, "[2]": {"tested_on": "YnGG labeling of farnesylated substrates in EA.hy926 cells", "type": "cell-based, human", "procedure,_shortened": "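Human EA.hy926 cells given an FTase inhibitor over a range of concentrations and labeled with YnF or YnGG in parallel. Probe incorporation was quantified proteome-wide by spike-in SILAC chemical proteomics. Changes in the YnF/YnGG incorporation ratio were compared with loss of YnF labeling across concentrations. Points are mean of n=3 ± standard deviation.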"}},
  "note": "“Also recorded” adds a separate entry of the source.",
  "data": [
    {"smiles": "CCCC[C@@H](C)/C=C(C)/C=C(\\C)C(=O)NC1=C[C@@](O)(/C=C/C=C/C=C/C(=O)NC2=C(O)CCC2=O)[C@@H]2O[C@@H]2C1=O", "note": "[Manumycin A]", "values": [
      {"measurement": "impact on farnesylation (YnF labeling)", "setting": "[1]; up to the highest concentration tested (10 µM)", "value": "no evidence that Manumycin A impacted farnesylation; also recorded: insensitive"},
      {"measurement": "IC50", "setting": "FTase", "value": 5, "unit": "µM"},
      {"measurement": "concentration above which acute cell toxicity was evident", "setting": "EA.hy926 cells", "value": "> 10", "unit": "µM"}
    ]},
    {"smiles": "Cn1cncc1[C@@](N)(c1ccc(Cl)cc1)c1ccc2c(c1)c(-c1cccc(Cl)c1)cc(=O)n2C", "note": "[Tipifarnib]", "values": [
      {"measurement": "selectivity at the whole proteome level", "setting": "[1]", "value": "excellent selectivity"},
      {"measurement": "mean in-cell IC50 response (YnF labeling of farnesylated substrates)", "setting": "[1]", "value": "low nanomolar"},
      {"measurement": "concentration of maximum increase in YnGG labeling of KRAS", "setting": "[2]; KRAS", "value": 10, "unit": "nM"},
      {"measurement": "concentration of maximum increase in YnGG labeling of NRAS", "setting": "[2]; NRAS", "value": 5, "unit": "nM"},
      {"measurement": "concentration of maximum increase in YnGG labeling of RRAS2", "setting": "[2]; RRAS2", "value": 1, "unit": "nM"}
    ]},
    {"smiles": "COC(=O)[C@H](CCSC)NC(=O)c1ccc(NC[C@@H](N)CS)cc1-c1ccccc1", "note": "[FTI-277]", "values": [
      {"measurement": "selectivity at the whole proteome level", "setting": "[1]", "value": "excellent selectivity"},
      {"measurement": "mean in-cell IC50 response (YnF labeling of farnesylated substrates)", "setting": "[1]", "value": "micromolar"}
    ]}
  ]
}
